Experimental data taken from publication PMC3288193 (Clinical Immunology (Orlando, Fla.), 2011).

How the values were obtained:
[1] = system: purified Class II molecules (DRB1*0101, DRB1*0301, DRB1*0401, DRB1*0701, DRB1*1501); assay: Competition-based class II HLA binding assay; design: species or system human; conditions: test peptide 100 μM; average of 5 DRB1 alleles; Fig. 2
In short: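 Non-biotinylated test peptides (HPLC-purified ≥80%) at 100 μM competed against biotinylated standard peptide (0.1 μM) for purified class II molecules (50 nM), 24 h at 37°C. Complexes were captured on ELISA plates with pan anti-class II L243, then incubated with europium-streptavidin for 1 h at RT, developed 15–20 min, and read by TRF. Triplicates. Percent inhibition per allele was averaged across five alleles.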

[2] = system: LN cells of hemophilic FVIII KO E16 mice (H-2b); assay: T cell proliferation of LN cells from peptide-immunized E16 mice; assay type: in vivo, mouse; conditions: LN cells stimulated with 2191 in presence of competitor ORG peptides over a range of concentrations, Appendix Fig. 1
[3] = system: LN cells of HLA-DR4 (DRB1*0401) transgenic mice; assay: T cell proliferation of LN cells from peptide-immunized DR4 mice; assay type: in vivo, mouse; conditions: DR4 mice immunized with mixture of 2231-M1, -M2, -M3, 3 μg each in CFA; Fig. 5C
In short: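 Mixed peptides (3 μg each in CFA) were injected subcutaneously via hind footpad and tail base. After two weeks, pooled draining inguinal/popliteal LN cells (0.5×10^6/well) were stimulated 48 h with ORG or MOD peptides (0, 1, 3, 10 μg/ml) in RPMI 1640 with 2% FBS and 0.5% hemophilic mouse serum. Cells were pulsed with 1 μCi [3H]-thymidine for 16–20 h and beta-counted. Results are background-subtracted ΔCPM, mean ± SEM of triplicates.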

Row | Substance | effect of modification on average HLA binding versus ORG peptide [1] | HLA binding, average across HLA alleles (rank among ORG peptides) [1] | effect of competitor ORG peptides on 2191-O-specific proliferation [2] | de novo immunogenicity of MOD peptides (T cell proliferation) [3]
1 | 2191-M1: modified (MOD) version of 2191-O with one substitution, F2196G (TASSYGTNMFATWSPSKARL) | only moderately reduced binding | – | – | –
2 | 2191-O: original (ORG) human FVIII C2 domain epitope cluster peptide, amino acid positions 2191–2210 (TASSYFTNMFATWSPSKARL) | – | bound strongest | not affected by the presence of competitor ORG peptides | –
3 | 2231-M1: modified (MOD) version of 2231-O with F2234G mutation (QVDGQKTMKVTGVTTQGVKSL) | lower HLA binding | – | – | significantly lower
